Activity calls are given as the source filed them. No cut-off for these calls is given here.
Legend:
Orexin receptor type 2 [1] = target: T1, Orexin receptor type 2 (Homo sapiens, UniProt O43614); assay: Agonist activity at human OX2R stably expressed in CHO RD-HGA16 cells assessed as fluorescence changes measured after 30 mins by calcium mobilization assay; assay type: functional, cell-based
T1 sequence (O43614 whole entry): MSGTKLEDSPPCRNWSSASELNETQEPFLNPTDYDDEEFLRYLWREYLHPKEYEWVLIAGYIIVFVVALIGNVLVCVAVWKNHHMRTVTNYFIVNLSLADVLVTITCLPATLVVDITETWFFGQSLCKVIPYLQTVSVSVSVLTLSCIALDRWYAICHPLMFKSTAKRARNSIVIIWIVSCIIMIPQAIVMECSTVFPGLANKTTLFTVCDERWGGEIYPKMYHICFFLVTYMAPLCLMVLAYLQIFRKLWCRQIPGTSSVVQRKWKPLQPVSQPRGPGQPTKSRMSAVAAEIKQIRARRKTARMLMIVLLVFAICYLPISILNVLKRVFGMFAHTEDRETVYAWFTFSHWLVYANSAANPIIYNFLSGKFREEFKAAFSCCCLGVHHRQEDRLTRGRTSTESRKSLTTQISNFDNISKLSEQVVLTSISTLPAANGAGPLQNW

[2] = target: T2, Orexin/Hypocretin receptor type 1 (Homo sapiens, UniProt O43613); assay: Agonist activity at human OX1R stably expressed in CHO RD-HGA16 cells assessed as fluorescence changes measured after 30 mins by calcium mobilization assay; assay type: functional, cell-based
T2 sequence (O43613 whole entry): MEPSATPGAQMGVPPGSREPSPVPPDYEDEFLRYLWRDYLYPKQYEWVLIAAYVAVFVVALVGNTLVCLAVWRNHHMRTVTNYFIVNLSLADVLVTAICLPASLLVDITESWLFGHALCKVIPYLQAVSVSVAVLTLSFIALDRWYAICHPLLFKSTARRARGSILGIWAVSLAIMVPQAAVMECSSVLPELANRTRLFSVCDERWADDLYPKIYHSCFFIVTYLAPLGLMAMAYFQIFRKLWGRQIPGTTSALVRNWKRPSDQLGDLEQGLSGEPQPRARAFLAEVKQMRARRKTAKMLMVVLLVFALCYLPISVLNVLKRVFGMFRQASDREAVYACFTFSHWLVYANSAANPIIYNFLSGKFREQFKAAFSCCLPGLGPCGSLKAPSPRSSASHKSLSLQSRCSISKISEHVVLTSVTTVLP

[3] = target: T2, Orexin/Hypocretin receptor type 1; assay: Agonist activity at human OX1R stably expressed in CHO cells; assay type: functional, cell-based, CHO-RD-HGA16
Mus musculus [4] = assay: Sleep modulation activity in mouse assessed as increase in time spent in rapid eye movement sleep during light phase at 20 mg/kg, ip measured up to 6 hrs of post injection; assay type: functional, organism-based; details: time hrs <=6
Mus musculus [5] = assay: Sleep modulation activity in mouse assessed as decrease in time spent in non-rapid eye movement sleep during light phase at 30 to 300 nmol, icv measured up to 3 hrs of post injection; assay type: functional, organism-based; details: dose 30-300 nmol, time hrs <=3
Mus musculus [6] = assay: Sleep modulation activity in mouse assessed as increase in time spent in wakefulness during light phase at 20 mg/kg, ip measured up to 6 hrs of post injection; assay type: functional, organism-based; details: time hrs <=6
Mus musculus [7] = assay: Sleep modulation activity in mouse assessed as increase in time spent in wakefulness during light phase at 30 to 300 nmol, icv measured up to 3 hrs of post injection; assay type: functional, organism-based; details: dose 30-300 nmol, time hrs <=3
Mus musculus [8] = assay: Sleep modulation activity in mouse assessed as decrease in time spent in rapid eye movement sleep during light phase at 40 to 60 mg/kg, ip measured up to 3 hrs of post injection; details: dose 40-60 mg/kg, time hrs <=3
Mus musculus [9] = assay: Sleep modulation activity in mouse assessed as increase in time spent in wakefulness during light phase at 40 to 60 mg/kg, ip measured up to 3 hrs of post injection; details: dose 40-60 mg/kg, time hrs <=3
Mus musculus [10] = assay: Sleep modulation activity in mouse assessed as increase in time spent in wakefulness at 40 mg/kg, ip measured after 4 hrs post injection; assay type: functional, organism-based
Outline: (§1)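 Twelve-month-old mice implanted under ketamine/xylazine with telemetric EEG/EMG electrodes, and allowed 7–10 days or more to recover. They were housed on 12-h light/dark (lights on 06:00) at 21–22°C. Counterbalanced crossover: 40 mg/kg i.p. in 0.3 ml saline or saline, given at ZT 4–4.5, at least 48 h apart. Manual 10-s epoch scoring (wake/NREM/REM) over 0–4 h gave % time, transitions, episode number and duration. Mean ± SEM.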

Mus musculus [11] = assay: Sleep modulation activity in mouse assessed as reduction in number of episodes of non-rapid eye movement sleep at 40 mg/kg, ip measured after 4 hrs post injection
Mus musculus [12] = assay: Sleep modulation activity in mouse assessed as decrease in time spent in non-rapid eye movement sleep at 40 mg/kg, ip measured after 4 hrs post injection; assay type: functional, organism-based; outline: as §1
Mus musculus [13] = assay: Sleep modulation activity in mouse assessed as reduction in transition between states by measuring stabilization of reduced sleep/wake fragmentation at 40 mg/kg, ip measured after 4 hrs post injection; assay type: functional, organism-based; outline: as §1
Mus musculus [14] = assay: Sleep modulation activity in mouse assessed as reduction in number of episodes of wake at 40 mg/kg, ip measured after 4 hrs post injection
Mus musculus [15] = assay: Sleep modulation activity in mouse assessed as decrease in time spent in rapid eye movement sleep at 40 mg/kg, ip measured after 4 hrs post injection; assay type: functional, organism-based; outline: as §1
Mus musculus [16] = assay: Sleep modulation activity in mouse assessed as effect on number of episodes of rapid eye movement sleep at 40 mg/kg, ip measured after 4 hrs post injection; assay type: functional, organism-based; outline: as §1
Orexin receptor type 2 [17] = target: T1, Orexin receptor type 2; assay: Agonist activity at human OX2R stably expressed in CHO cells; assay type: functional, cell-based, CHO-RD-HGA16

| SMILES | EC50 (Orexin receptor type 2 [1]) | EC50 [2] | other results |
| --- | --- | --- | --- |
| COc1ccc(-c2cccc(C(=O)NCc3ccccn3)c2)cc1S(=O)(=O)Nc1cccc(NCCNC(=O)c2cccc(C)c2)c1 | – | > 10 µM | – |
| COc1ccc(-c2cccc(C(=O)N(C)C)c2)cc1S(=O)(=O)Nc1cccc(N2CCN(C(=O)c3ccccc3N(C)C)CC2)c1 | > 10 µM | > 10 µM | – |
| COc1ccc(-c2cccc(C(=O)N(C)Cc3ccncc3)c2)cc1C(=O)Nc1cccc(NCCNC(=O)c2cccc(C)c2)c1 | 0.863 µM | > 10 µM | – |
| COc1ccc(-c2cccc(C(=O)N(C)C)c2)cc1S(=O)(=O)Nc1cccc(CCNC(=O)c2ccccc2-n2nccn2)c1 | – | – | EC50 ([3]; read-out: pEC50 (converted)): < 35.5 µM |
| COc1ccc(-c2cccc(C(=O)N(C)Cc3ccncc3)c2)cc1S(=O)(=O)Nc1cccc(NCCNC(=O)c2cccc(C)c2)c1 | – | – | Activity (Mus musculus [10]): Active; Activity (Mus musculus [11]): Active; Activity (Mus musculus [12]): Active; Activity (Mus musculus [13]): Active; Activity (Mus musculus [14]): Active; Activity (Mus musculus [15]): Active; Activity (Mus musculus [16]): inactive |
| COc1ccc(-c2cccc(CN(C)C)c2)cc1S(=O)(=O)Nc1cccc(NCCNC(=O)c2ccccc2N(C)C)c1 | 0.56 µM | > 10 µM | – |
| COC(=O)N1CCC[C@H](NS(C)(=O)=O)[C@@H]1CO[C@H]1CC[C@@H](c2ccccc2)CC1 [DANAVOREXTON] | – | – | EC50 ([3]; read-out: EC50): > 30 µM |
| COc1ccc(-c2cccc(C(=O)N(C)C)c2)cc1C(=O)Nc1cccc(NCCNC(=O)c2cccc(C)c2)c1 | 1.27 µM | > 10 µM | – |
| COc1ccc(-c2cccc(C(=O)N(C)c3ccccn3)c2)cc1S(=O)(=O)Nc1cccc(NCCNC(=O)c2cccc(C)c2)c1 | – | > 10 µM | – |
| COc1ccc(-c2cccc(C(=O)NCCN(C)C)c2)cc1S(=O)(=O)Nc1cccc(NCCNC(=O)c2cccc(C)c2)c1 | – | > 10 µM | – |
| COc1ccc(CCC(=O)N(C)C)cc1S(=O)(=O)Nc1cccc(NCCNC(=O)c2cccc(C)c2)c1 | > 10 µM | – | – |
| Cc1ccc(Cn2c(=N)n(CC(O)c3ccc(Cl)c(Cl)c3)c3ccccc32)cc1 (stereo not drawn) | – | – | EC50 (Orexin receptor type 2 [17]): > 3.2 µM; EC50 ([3]; read-out: EC50): > 3.2 µM |
| COc1ccc(-c2cccc(C(=O)N(C)C)c2)cc1S(=O)(=O)Nc1cccc(NCC(C)NC(=O)c2cccc(C)c2)c1 (stereo not drawn) | 0.376 µM | 0.666 µM | – |

Second part, led by results:

| EC50 (Orexin receptor type 2 [1]) | EC50 [2] | SMILES | other results |
| --- | --- | --- | --- |
| 0.166 µM | – | COc1ccc(-c2csc(C(=O)N(C)C)c2)cc1S(=O)(=O)Nc1cccc(NCCNC(=O)c2cccc(C)c2)c1 | – |
| 0.165 µM | 0.824 µM | COc1ccc(-c2cccc(C(=O)N(C)C)c2)cc1S(=O)(=O)Nc1cccc(NCCNC(=O)c2ccccc2N(C)C)c1 | Activity (Mus musculus [4]): inactive; Activity (Mus musculus [5]): Active; Activity (Mus musculus [6]): inactive; Activity (Mus musculus [7]): Active; Activity (Mus musculus [8]): Active; Activity (Mus musculus [9]): Active |
| > 10 µM | – | COc1ccc(/C=C/C(=O)N(C)C)cc1S(=O)(=O)Nc1cccc(NCCNC(=O)c2cccc(C)c2)c1 | – |
| – | > 10 µM | COc1ccc(-c2cccc(C(=O)N(C)Cc3ccccc3)c2)cc1S(=O)(=O)Nc1cccc(NCCNC(=O)c2cccc(C)c2)c1 | – |
| > 10 µM | > 10 µM | COc1ccc(-c2cccc(C(=O)N(C)C)c2)cc1S(=O)(=O)Nc1cccc(N2CCN(C(=O)c3cccc(C)c3)CC2)c1 | – |

Reference: ChEMBL document CHEMBL5029148, “Discovery of Arylsulfonamides as Dual Orexin Receptor Agonists” (J Med Chem, 2021)
